Reference: ChEMBL document CHEMBL1125337, “Synthesis and antibacterial activity of a series of basic amides of teicoplanin and deglucoteicoplanin with polyamines” (J Med Chem, 1992)
Converted amounts (≈) assume the structure as drawn.

Columns and labels:
[1] = test system: Escherichia coli; assay: Minimum inhibitory concentration against Escherichia coli L 47; type: functional
In short: (§1)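 MIC (µg/mL) by microbroth dilution in Iso-Sensitest broth; final inoculum 10^4 cfu/mL; 24 h at 37 °C in air.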

[2] = test system: Pseudomonas aeruginosa; assay: Minimum inhibitory concentration against Pseudomonas aeruginosa ATCC 10145; type: functional; in short: as §1
[3] = test system: Streptococcus pneumoniae; assay: Minimum inhibitory concentration against Streptococcus pneumoniae L 44; type: functional
In short: (§2)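 MIC (µg/mL) by microbroth dilution in Todd-Hewitt broth, final inoculum 10^4 cfu/mL, incubated 24 h at 37 °C in air.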

[4] = test system: Escherichia coli; assay: Minimum inhibitory concentration of compound was determined against Escherichia coli L 1572; type: functional; in short: as §1
[5] = test system: Bacteroides fragilis; assay: Minimum inhibitory concentration of compound was determined against Bacteroides fragilis L 1011; type: functional
In short: (§3)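 Microbroth dilution MIC (µg/mL) in Wilkins-Chalgren broth, final inoculum 10^5 cfu/mL, incubated 48 h in an anaerobic chamber.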

[6] = test system: Staphylococcus aureus; assay: Minimum inhibitory concentration against Staphylococcus aureus L 165; type: functional; in short: as §1
[7] = test system: Pseudomonas aeruginosa; assay: Minimum inhibitory concentration of compound was determined against Pseudomonas aeruginosa L 1138; type: functional; in short: as §1
[8] = Association constant to Ac2-L-Lys-D-Ala-D-Ala determined at pH 9; Value ranges from 5E4-7.5E4
[9] = test system: Staphylococcus haemolyticus; assay: Minimum inhibitory concentration against Staphylococcus haemolyticus L 602; type: functional; in short: as §1
[10] = test system: Proteus mirabilis; assay: Minimum inhibitory concentration of compound was determined against Proteus mirabilis L 1356; type: functional; in short: as §1
[11] = test system: Pseudomonas aeruginosa; assay: Minimum inhibitory concentration of compound was determined against Pseudomonas aeruginosa L 1498; type: functional; in short: as §1
[12] = test system: Proteus vulgaris; assay: Minimum inhibitory concentration against Proteus vulgaris ATCC 881; type: functional; in short: as §1
[13] = test system: Enterococcus faecalis; assay: Minimum inhibitory concentration against Enterococcus faecalis ATCC 7080; type: functional
In short: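 Microbroth dilution MIC (µg/mL), final inoculum 10^4 cfu/mL, incubated 24 h at 37 °C in air.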

[14] = test system: Enterobacter cloacae; assay: Minimum inhibitory concentration of compound was determined against Enterobacter cloacae L 1504; type: functional; in short: as §1
[15] = test system: Pseudomonas aeruginosa; assay: Minimum inhibitory concentration of compound was determined against Pseudomonas aeruginosa L 1348; type: functional; in short: as §1
[16] = test system: Klebsiella pneumoniae; assay: Minimum inhibitory concentration of compound was determined against Klebsiella pneumoniae L 1499; type: functional; in short: as §1
[17] = test system: Streptococcus pyogenes; assay: Efficacy of compound administered subcutaneously against Streptococcus pyogenes L 49 Septicemia in mouse; type: functional; conditions: sc
In short: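 Mice were infected intraperitoneally with about 10^5 Strep. pyogenes L 49 cells, about 100 times the 50% lethal dose. Groups of 5–8 mice were treated once right after challenge, by the route stated in the line. ED50 (mg/kg) was derived from percentage survival at each dose on day 7 (Spearman-Kärber).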

[18] = test system: Escherichia coli; assay: Minimum inhibitory concentration of compound was determined against Escherichia coli L 1484; type: functional; in short: as §1
[19] = test system: Streptococcus pyogenes; assay: Minimum inhibitory concentration against Streptococcus pyogenes L 49; type: functional; in short: as §2
[20] = test system: Escherichia coli; assay: Minimum inhibitory concentration of compound was determined against Escherichia coli L 1153; type: functional; in short: as §1
[21] = test system: Shigella sonnei; assay: Minimum inhibitory concentration of compound was determined against Shigella sonnei L 363; type: functional; in short: as §1
[22] = test system: Escherichia coli; assay: Efficacy of compound administered intravenously against Escherichia coli L 47 Septicemia in mouse; type: functional; conditions: iv
In short: (§4)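 Mouse septicemia from intraperitoneal injection of about 10^4 cells of E. coli L 47, about 100 times the 50% lethal dose. Groups of five to eight mice each got a single dose immediately after infection, by the route stated in the line. ED50 in mg/kg was calculated from percent survivors at each dose on day 7 (Spearman-Kärber).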

[23] = test system: Serratia marcescens; assay: Minimum inhibitory concentration of compound was determined against Serratia marcescens L 1506; type: functional; in short: as §1
[24] = test system: Escherichia coli; assay: Minimum inhibitory concentration of compound was determined against Escherichia coli L 1536; type: functional; in short: as §1
[25] = test system: Pseudomonas aeruginosa; assay: Minimum inhibitory concentration of compound was determined against Pseudomonas aeruginosa L 1533; type: functional; in short: as §1
[26] = test system: Escherichia coli; assay: Minimum inhibitory concentration of compound was determined against Escherichia coli L 1347; type: functional; in short: as §1
[27] = test system: Bacteroides fragilis; assay: Minimum inhibitory concentration of compound was determined against Bacteroides fragilis L 1010; type: functional; in short: as §3
[28] = test system: Klebsiella pneumoniae; assay: Minimum inhibitory concentration of compound was determined against Klebsiella pneumoniae L 1481; type: functional; in short: as §1
[29] = test system: Escherichia coli; assay: Efficacy of compound administered subcutaneously against Escherichia coli L 47 Septicemia in mouse; type: functional; conditions: sc; in short: as §4
[30] = test system: Enterobacter cloacae; assay: Minimum inhibitory concentration of compound was determined against Enterobacter cloacae L 1485; type: functional; in short: as §1
[31] = test system: Bacteroides fragilis; assay: Minimum inhibitory concentration of compound was determined against Bacteroides fragilis L 1236; type: functional; in short: as §3
[32] = test system: Streptococcus pyogenes; assay: Minimum inhibitory concentration of compound was determined against Streptococcus pyogenes L 49 in mouse; type: functional
[33] = test system: Escherichia coli; assay: Minimum inhibitory concentration of compound was determined against Escherichia coli L 1513; type: functional; in short: as §1
[34] = test system: Salmonella typhimurium; assay: Minimum inhibitory concentration of compound was determined against Salmonella Typhimurium L 35; type: functional, Salmonella enterica subsp. enterica serovar Typhimurium; conditions: Salmonella enterica; in short: as §1
[35] = test system: Serratia marcescens; assay: Minimum inhibitory concentration of compound was determined against Serratia marcescens L 1488; type: functional; in short: as §1
[36] = species: Mus musculus; assay: Number of mouse survivors to that of treated with compound; 6 out of 8 survived; type: functional
[37] = test system: Shigella dysenteriae; assay: Minimum inhibitory concentration of compound was determined against Shigella dysentariae L155; type: functional
[38] = test system: Proteus vulgaris; assay: Minimum inhibitory concentration of compound was determined against Proteus vulgaris L 1539; type: functional; in short: as §1
[39] = test system: Proteus mirabilis; assay: Minimum inhibitory concentration of compound was determined against Proteus mirabilis L 1157; type: functional; in short: as §1
[40] = test system: Staphylococcus epidermidis; assay: Minimum inhibitory concentration against Staphylococcus epidermidis ATCC 12228; type: functional; in short: as §1
[41] = Association constant determined at pH 9; Value ranges from 5E4-7.5E4; type: ADME
[42] = test system: Escherichia coli; assay: Efficacy of compound administered intravenously against Escherichia coli L47 Septicemia in mouse; type: functional; conditions: iv; in short: as §4
[43] = test system: Escherichia coli; assay: Efficacy of compound administered subcutaneously against Escherichia coli L47 Septicemia in mouse; type: functional; conditions: sc; in short: as §4
[44] = species: Mus musculus; assay: Number of survivors mouse to that of treated with compound; 7 out of 8 survived; type: functional

Structure (SMILES): NCCCNCCCNCCCNC(=O)[C@H]1NC(=O)[C@H]2NC(=O)[C@H](NC(=O)[C@@H]3NC(=O)[C@H]4NC(=O)[C@@H](Cc5ccc(c(Cl)c5)Oc5cc3cc(c5O)Oc3ccc(cc3Cl)[C@H]2O)NC(=O)[C@H](N)c2ccc(O)c(c2)Oc2cc(O)cc4c2)c2ccc(O)c(c2)-c2c(O)cc(O)cc21
- MIC [1]: 0.5 µg/mL (≈ 0.365 µM)
- MIC [2]: 2 µg/mL (≈ 1.46 µM)
- MIC [3]: 0.125 µg/mL (≈ 0.0913 µM)
- MIC [4]: 2 µg/mL (≈ 1.46 µM)
- MIC [5]: 32 µg/mL (≈ 23.4 µM)
- MIC [6]: 0.063 µg/mL (≈ 0.046 µM)
- MIC [7]: 32 µg/mL (≈ 23.4 µM)
- Ka [8]: 75000 M⁻¹
- MIC [9]: 0.063 µg/mL (≈ 0.046 µM)
- MIC [10]: 32 µg/mL (≈ 23.4 µM)
- MIC [11]: 64 µg/mL (≈ 46.7 µM)
- MIC [12]: 64 µg/mL (≈ 46.7 µM)
- MIC [13]: 0.25 µg/mL (≈ 0.183 µM)
- MIC [14]: 8 µg/mL (≈ 5.84 µM)
- MIC [15]: 4 µg/mL (≈ 2.92 µM)
- MIC [16]: 8 µg/mL (≈ 5.84 µM)
- ED50 [17]: 0.72 mg/kg
- MIC [18]: 2 µg/mL (≈ 1.46 µM)
- MIC [19]: 0.063 µg/mL (≈ 0.046 µM)
- MIC [20]: 1 µg/mL (≈ 0.73 µM)
- MIC [21]: 2 µg/mL (≈ 1.46 µM)
- ED50 [22]: < 40 mg/kg
- MIC [23]: 8 µg/mL (≈ 5.84 µM)
- MIC [24]: 2 µg/mL (≈ 1.46 µM)
- MIC [25]: 64 µg/mL (≈ 46.7 µM)
- MIC [26]: 4 µg/mL (≈ 2.92 µM)
- MIC [27]: 16 µg/mL (≈ 11.7 µM)
- MIC [28]: 4 µg/mL (≈ 2.92 µM)
- ED50 [29]: > 200 mg/kg
- MIC [30]: 4 µg/mL (≈ 2.92 µM)
- MIC [31]: 128 µg/mL (≈ 93.5 µM)
- MIC [32]: 0.06 µg/mL (≈ 0.0438 µM)
- MIC [33]: 2 µg/mL (≈ 1.46 µM)
- MIC [34]: 4 µg/mL (≈ 2.92 µM)
- MIC [35]: 8 µg/mL (≈ 5.84 µM)
- Survivors [36]: 6
- MIC [37]: 1 µg/mL (≈ 0.73 µM)
- MIC [38]: 32 µg/mL (≈ 23.4 µM)
- MIC [39]: 128 µg/mL (≈ 93.5 µM)
- MIC [40]: 0.016 µg/mL (≈ 0.0117 µM)

Structure (SMILES): NCCCNCCCNC(=O)[C@H]1NC(=O)[C@H]2NC(=O)[C@H](NC(=O)[C@@H]3NC(=O)[C@H]4NC(=O)[C@@H](Cc5ccc(c(Cl)c5)Oc5cc3cc(c5O)Oc3ccc(cc3Cl)[C@H]2O)NC(=O)[C@H](N)c2ccc(O)c(c2)Oc2cc(O)cc4c2)c2ccc(O)c(c2)-c2c(O)cc(O)cc21
- MIC [1]: 1 µg/mL (≈ 0.762 µM)
- MIC [2]: 8 µg/mL (≈ 6.1 µM)
- MIC [3]: 0.125 µg/mL (≈ 0.0953 µM)
- Ka [41]: 50000 M⁻¹
- MIC [6]: 0.063 µg/mL (≈ 0.048 µM)
- MIC [9]: 0.125 µg/mL (≈ 0.0953 µM)
- MIC [12]: 32 µg/mL (≈ 24.4 µM)
- MIC [13]: 0.125 µg/mL (≈ 0.0953 µM)
- ED50 [17]: 1.65 mg/kg
- MIC [19]: 0.063 µg/mL (≈ 0.048 µM)
- MIC [32]: 0.13 µg/mL (≈ 0.0991 µM)
- MIC [40]: 0.032 µg/mL (≈ 0.0244 µM)

Structure (SMILES): NCCCN(CCCN)CCCNC(=O)[C@H]1NC(=O)[C@H]2NC(=O)[C@H](NC(=O)[C@@H]3NC(=O)[C@H]4NC(=O)[C@@H](Cc5ccc(c(Cl)c5)Oc5cc3cc(c5O)Oc3ccc(cc3Cl)[C@H]2O)NC(=O)[C@H](N)c2ccc(O)c(c2)Oc2cc(O)cc4c2)c2ccc(O)c(c2)-c2c(O)cc(O)cc21
- MIC [1]: 1 µg/mL (≈ 0.73 µM)
- MIC [2]: 8 µg/mL (≈ 5.84 µM)
- ED50 [42]: < 40 mg/kg
- MIC [3]: 0.125 µg/mL (≈ 0.0913 µM)
- MIC [6]: 0.125 µg/mL (≈ 0.0913 µM)
- ED50 [43]: 40 mg/kg
- MIC [9]: 0.063 µg/mL (≈ 0.046 µM)
- MIC [12]: 128 µg/mL (≈ 93.5 µM)
- MIC [13]: 0.125 µg/mL (≈ 0.0913 µM)
- ED50 [17]: 0.72 mg/kg
- MIC [19]: 0.063 µg/mL (≈ 0.046 µM)
- MIC [32]: 0.06 µg/mL (≈ 0.0438 µM)
- Survivors [44]: 7
- MIC [40]: 0.008 µg/mL (≈ 0.00584 µM)
